How the values were obtained:
[1] = system: MCF7; experiment: Cytotoxicity against human MCF7 cells assessed as reduction in cell growth incubated for 72 hrs by MTT assay; type: functional, cell-based; conditions: MCF7, 72 h
How it was run: (§1)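 Cells grown in DMEM with 10% FBS and penicillin-streptomycin at 37 °C, 5% CO2, seeded at 3000 cells/well and attached overnight. Screening series given at 1, 3, 10, 100 μM; follow-up agent at 100 nM–3 μM; both 72 h, with 0.1% DMSO vehicle. MTT (5 mg/mL stock) added for 3 h at 37 °C, formazan dissolved in DMSO, absorbance read at 570 nm. Viability expressed as % of DMSO-treated wells from replicates.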

[2] = system: A-375; experiment: Cytotoxicity against human A375 cells assessed as reduction in cell growth at 30 uM incubated for 72 hrs by MTT assay relative to control; type: functional; conditions: A-375, 72 h, read-out: GI
[3] = system: MCF7; experiment: Cytotoxicity against human MCF7 cells assessed as reduction in cell growth at 30 uM incubated for 72 hrs by MTT assay relative to control; type: functional; conditions: MCF7, 72 h, read-out: GI
[4] = system: HeLa; experiment: Cytotoxicity against human HeLa cells assessed as reduction in cell growth at 30 uM incubated for 72 hrs by MTT assay relative to control; type: functional; conditions: read-out: GI
[5] = system: MCF7; experiment: Cytotoxicity against human MCF7 cells assessed as reduction in cell growth at 100 uM incubated for 72 hrs by MTT assay relative to control; type: functional; conditions: MCF7, 72 h, read-out: GI; how it was run: as §1
[6] = system: MCF7; experiment: Cytotoxicity against human MCF7 cells assessed as reduction in cell growth at 1 uM incubated for 72 hrs by MTT assay relative to control; type: functional; conditions: MCF7, 72 h, read-out: GI; how it was run: as §1
[7] = system: HeLa; experiment: Cytotoxicity against human HeLa cells assessed as reduction in cell growth at 100 uM incubated for 72 hrs by MTT assay relative to control; type: functional; conditions: read-out: GI; how it was run: as §1
[8] = system: A-431; experiment: Cytotoxicity against human A431 cells assessed as reduction in cell growth incubated for 72 hrs by MTT assay; type: functional, cell-based; conditions: A-431, 72 h; how it was run: as §1
[9] = system: A-431; experiment: Cytotoxicity against human A431 cells assessed as reduction in cell growth at 30 uM incubated for 72 hrs by MTT assay relative to control; type: functional; conditions: A-431, 72 h, read-out: GI
[10] = system: MCF7; experiment: Cytotoxicity against human MCF7 cells assessed as reduction in cell growth at 3 uM incubated for 72 hrs by MTT assay relative to control; type: functional; conditions: MCF7, 72 h, read-out: GI; how it was run: as §1
[11] = system: HeLa; experiment: Cytotoxicity against human HeLa cells assessed as reduction in cell growth at 10 uM incubated for 72 hrs by MTT assay relative to control; type: functional; conditions: read-out: GI; how it was run: as §1
[12] = system: HeLa; experiment: Cytotoxicity against human HeLa cells assessed as reduction in cell growth at 1 uM incubated for 72 hrs by MTT assay relative to control; type: functional; conditions: read-out: GI; how it was run: as §1
[13] = system: A-431; experiment: Cytotoxicity against human A431 cells assessed as reduction in cell growth at 1 uM incubated for 72 hrs by MTT assay relative to control; type: functional; conditions: A-431, 72 h, read-out: GI; how it was run: as §1
[14] = system: A-431; experiment: Cytotoxicity against human A431 cells assessed as reduction in cell growth at 3 uM incubated for 72 hrs by MTT assay relative to control; type: functional; conditions: A-431, 72 h, read-out: GI; how it was run: as §1
[15] = system: A-375; experiment: Cytotoxicity against human A375 cells assessed as reduction in cell growth at 1 uM incubated for 72 hrs by MTT assay relative to control; type: functional; conditions: A-375, 72 h, read-out: GI; how it was run: as §1
[16] = system: A-375; experiment: Cytotoxicity against human A375 cells assessed as reduction in cell growth at 3 uM incubated for 72 hrs by MTT assay relative to control; type: functional; conditions: A-375, 72 h, read-out: GI; how it was run: as §1
[17] = system: MCF7; experiment: Cytotoxicity against human MCF7 cells assessed as reduction in cell growth at 10 uM incubated for 72 hrs by MTT assay relative to control; type: functional; conditions: MCF7, 72 h, read-out: GI; how it was run: as §1
[18] = system: A-375; experiment: Cytotoxicity against human A375 cells assessed as reduction in cell growth at 100 uM incubated for 72 hrs by MTT assay relative to control; type: functional; conditions: A-375, 72 h, read-out: GI; how it was run: as §1
[19] = system: HeLa; experiment: Cytotoxicity against human HeLa cells assessed as reduction in cell growth incubated for 72 hrs by MTT assay; type: functional, cell-based; how it was run: as §1
[20] = system: A-431; experiment: Cytotoxicity against human A431 cells assessed as reduction in cell growth at 100 uM incubated for 72 hrs by MTT assay relative to control; type: functional; conditions: A-431, 72 h, read-out: GI; how it was run: as §1
[21] = system: A-375; experiment: Cytotoxicity against human A375 cells assessed as reduction in cell growth incubated for 72 hrs by MTT assay; type: functional, cell-based; conditions: A-375, 72 h; how it was run: as §1
[22] = system: HeLa; experiment: Cytotoxicity against human HeLa cells assessed as reduction in cell growth at 3 uM incubated for 72 hrs by MTT assay relative to control; type: functional; conditions: read-out: GI; how it was run: as §1
[23] = system: A-375; experiment: Cytotoxicity against human A375 cells assessed as reduction in cell growth at 10 uM incubated for 72 hrs by MTT assay relative to control; type: functional; conditions: A-375, 72 h, read-out: GI; how it was run: as §1
[24] = system: A-431; experiment: Cytotoxicity against human A431 cells assessed as reduction in cell growth at 10 uM incubated for 72 hrs by MTT assay relative to control; type: functional; conditions: A-431, 72 h, read-out: GI; how it was run: as §1

SMILES	IC50 [1]	inhibition of growth at 30 µM [2]	inhibition of growth at 30 µM [3]	inhibition of growth at 30 µM [4]	inhibition of growth at 100 µM [5]	inhibition of growth at 1 µM [6]	inhibition of growth at 100 µM [7]	IC50 [8]	inhibition of growth at 30 µM [9]	inhibition of growth at 3 µM [10]	inhibition of growth at 10 µM [11]	inhibition of growth at 1 µM [12]	inhibition of growth at 1 µM [13]	inhibition of growth at 3 µM [14]	inhibition of growth at 1 µM [15]	inhibition of growth at 3 µM [16]	inhibition of growth at 10 µM [17]	inhibition of growth at 100 µM [18]	IC50 [19]	inhibition of growth at 100 µM [20]	further results
Cc1cccc(/C(N)=N/NC(=S)N2CCCCC2)n1	74 µM	80.9%	43%	83.5%	54%	19.5%	85.4%	12.4 µM	65.2%	27.1%	83.5%	27%	35%	36.6%	49.9%	63.2%	39%	85.7%	2 µM	77.5%	IC50 [21]: 1 µM; inhibition of growth at 3 µM [22]: 68.9%; inhibition of growth at 10 µM [23]: 76.4%; inhibition of growth at 10 µM [24]: 47.8%
N/C(=N\NC(=S)N1CCOCC1)c1ccccn1	4.7 µM	15%	78.1%	82.8%	81.6%	14.7%	87.2%	4.8 µM	78.8%	44.5%	56.3%	12.7%	29.2%	43.1%	26.8%	19.3%	66.7%	14%	7.3 µM	84.6%	IC50 [21]: 0.68 µM; inhibition of growth at 3 µM [22]: 40%; inhibition of growth at 10 µM [23]: 18.3%; inhibition of growth at 10 µM [24]: 69.4%
N/C(=N\NC(=S)N1CCN(c2ccccn2)CC1)c1ccccn1	13.7 µM	81%	65.3%	78.9%	68.3%	36%	85.6%	4.3 µM	74.9%	37.2%	56.1%	16.7%	11.6%	45.8%	70%	73.7%	46.4%	86.8%	8.6 µM	91.9%	IC50 [21]: 0.7 µM; inhibition of growth at 3 µM [22]: 24.4%; inhibition of growth at 10 µM [23]: 74.4%; inhibition of growth at 10 µM [24]: 69%

Source: ChEMBL document CHEMBL4387724, “2-Pyridineformamide N(4)-ring incorporated thiosemicarbazones inhibit MCF-7 cells by inhibiting JNK pathway” (Bioorg Med Chem Lett, 2019)
